Measured values as given in paper PMC9116722 (Cancer chemotherapy and pharmacology, 2022).

How the values were obtained:
[1] = Non-compartmental pharmacokinetics; format: in vivo, human
Summary of the method: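 Patients took oral drug twice daily, continuously, at 50–500 mg BID. Plasma parent drug and active metabolite M8 were measured by a validated assay. Parameters were derived non-compartmentally on day 1 and reported as geometric mean (SD). Accumulation indices for Cmax and AUC0–8 were compared with theoretical values from D1 half-lives. Dose proportionality was tested on day-1 Cmax and AUC0-inf (95% CI of coefficient including 1).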

[2] = phase 3 maintenance trials ref 25-27; cited from earlier work
sporadic ovarian cancer = sporadic ovarian cancer ref 43; cited from earlier work
[3] = metabolite M8, geometric mean (SD)

CC1(c2nc3c(C(N)=O)cccc3[nH]2)CCC(=O)N1 (stereo not drawn) [M8]
M8/ABT-888 metabolic ratio, AUC0-inf ([1]; day 1): 0.21 (1.9)
M8/ABT-888 metabolic ratio, Cmax ([1]; day 1): 0.11 (1.8)
theoretical accumulation index ([1]; metabolite M8, from D1 half-lives, geometric mean (SD)): 1.51 (1.25)
accumulation index for AUC0–8 [1, 3]: 1.59 (1.41)
accumulation index for Cmax [1, 3]: 1.51 (1.34)

NC(=O)c1cccc2cn(-c3ccc([C@@H]4CCCNC4)cc3)nc12 [niraparib]
grade 3 or 4 anemia [2]: 25%

O=C(c1cc(Cc2n[nH]c(=O)c3ccccc23)ccc1F)N1CCN(C(=O)C2CC2)CC1 [olaparib]
grade 3 or 4 anemia [2]: 19%
patients with objective responses (sporadic ovarian cancer): 24%

CNCc1ccc(-c2[nH]c3cc(F)cc4c3c2CCNC4=O)cc1 [rucaparib]
grade 3 or 4 anemia [2]: 19%
